# According to paper PMC11913021 (Journal of Medicinal Chemistry, 2024):
# Substitutions are numbered along the chain they refer to. Values joined by “and” are separate entries in the source; they are usually repeats but may differ in a detail not shown here. Identical values can stand only once.
# How the values were obtained:
# [1] = system: Calu6 lung cancer cells; assay: WST-1 cell viability assay, Calu6; type: cell-based; conditions: read-out: IC50 of viability; Calu6, WST-1, 48 h
# Method in brief: (§1)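 Cells grown in DMEM or RPMI 1640 with 10% FBS and 1% penicillin/streptomycin at 37 °C, 5% CO2. Seeded at 5 × 10^3 cells/well and held 24 h at 37 °C, then exposed to test compound for 48 h. WST-1 absorbance was read at 450 nm, in triplicate. IC50 was taken as the concentration giving 50% growth inhibition versus control.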
# [2] = target: T1, L425A mutant PLD1 (Homo sapiens, UniProt Q13393, L425A); assay: PLD activity assay in L425A mutant PLD1-transfected cells; type: cell-based
# T1 sequence (Q13393 1-1036 isoform Q13393-2 L425A): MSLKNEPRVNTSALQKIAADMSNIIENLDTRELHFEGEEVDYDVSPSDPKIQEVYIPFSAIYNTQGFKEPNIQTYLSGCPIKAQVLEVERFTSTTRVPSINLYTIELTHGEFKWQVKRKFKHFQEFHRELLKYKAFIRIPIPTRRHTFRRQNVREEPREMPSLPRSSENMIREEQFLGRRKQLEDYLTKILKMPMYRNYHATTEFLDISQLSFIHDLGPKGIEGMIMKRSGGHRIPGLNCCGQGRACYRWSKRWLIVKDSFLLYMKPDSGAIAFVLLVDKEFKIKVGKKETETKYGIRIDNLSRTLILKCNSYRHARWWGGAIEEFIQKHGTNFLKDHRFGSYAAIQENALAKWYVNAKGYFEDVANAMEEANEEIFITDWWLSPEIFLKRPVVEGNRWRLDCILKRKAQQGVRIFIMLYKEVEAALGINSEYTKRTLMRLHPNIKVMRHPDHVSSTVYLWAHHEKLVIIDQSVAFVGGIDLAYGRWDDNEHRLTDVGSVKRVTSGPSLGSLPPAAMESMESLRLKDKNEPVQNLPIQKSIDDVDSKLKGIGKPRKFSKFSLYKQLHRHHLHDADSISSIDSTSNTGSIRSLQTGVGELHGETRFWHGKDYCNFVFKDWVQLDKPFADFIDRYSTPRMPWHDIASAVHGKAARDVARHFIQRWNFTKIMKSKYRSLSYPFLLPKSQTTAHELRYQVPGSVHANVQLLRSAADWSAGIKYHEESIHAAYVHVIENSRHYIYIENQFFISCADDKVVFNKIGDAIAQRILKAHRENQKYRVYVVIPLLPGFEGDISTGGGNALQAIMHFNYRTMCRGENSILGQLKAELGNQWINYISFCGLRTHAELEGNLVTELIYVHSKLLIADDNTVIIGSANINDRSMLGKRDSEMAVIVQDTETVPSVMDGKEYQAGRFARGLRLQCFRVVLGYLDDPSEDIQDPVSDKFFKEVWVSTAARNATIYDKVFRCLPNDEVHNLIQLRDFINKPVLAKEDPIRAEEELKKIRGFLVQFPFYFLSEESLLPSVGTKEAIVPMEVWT
# [3] = system: A549 cells; assay: In vitro phagocytosis assay; type: cell-based, human; conditions: A549 cocultured with PMA-activated THP-1
# Method in brief: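 A549 cells treated with test compound for 48 h in RPMI with 10% FBS, then labelled with 1 μM CFSE. THP-1 cells were differentiated with PMA for 36 h, and 5 × 10^5 were co-incubated with equal CFSE-labelled cells in serum-free RPMI for 2 h. After Fc block and PerCP-Cy5.5 anti-CD11b staining (20 min, 4 °C), CFSE+CD11b+ cells were counted by flow cytometry in at least three independent experiments.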
# [4] = system: CD24, CD47, PD-L1, CRT; assay: Flow cytometry of “don’t eat-me” and “eat-me” signals in A549 cells; type: cell-based
# [5] = system: A549 cells; assay: Ki67 staining proliferation assay; type: cell-based
# [6] = target: T2, F614A mutant PLD1 (Homo sapiens, UniProt Q13393, F652A); assay: PLD activity assay in F614A mutant PLD1-transfected cells; type: cell-based
# T2 sequence (Q13393 1-1036 isoform Q13393-2 F614A): T1 sequence (Q13393 1-1036 isoform Q13393-2 L425A) with A425L, F614A
# [7] = system: KRAS; assay: RAS activation assay in KRAS-transfected cells; type: cell-based
# Method in brief: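 Cells treated with test compound for 24 h and lysed with protease inhibitor, then spun at 13,000 rpm for 10 min at 4 °C. Lysate (800 μg) was incubated overnight at 4 °C with GST-Raf1-RBD beads and washed three times. Bound RAS-GTP was eluted in SDS buffer, heated at 100 °C for 5 min, and immunoblotted for RAS.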
# [8] = Body weight of normal C57BL/6 mice without cancer cells; type: in vivo, mouse; conditions: oral, C57BL/6 without cancer cells, vs untreated
# [9] = system: A549 cells; assay: WST-1 cell viability assay, A549; type: cell-based; conditions: read-out: IC50 of viability; A549, WST-1, 48 h
# Method in brief: as §1
substance,measurement,setting,value
"N-(3,5-Bis(trifluoromethyl)phenyl)-3-(1H-indol-3-yl)propanamide [3r]",IC50,[1],19 µM
same,PLD activity,[2],significantly suppressed
same,CD11b^+CFSE^+ macrophages (phagocytosis),[3],significantly increased
same,expression of “don’t eat-me” signals,[4],reduced
same,expression of “eat-me” signals,[4],enhanced
same,Ki67-positive proliferation,[5],significantly inhibited
same,PLD activity,[6],did not significantly inhibit
same,KRAS activation,[7],inhibited
same,weight of the normal mice,[8],no effect
same,IC50,[9],18 µM and 18.4 µM
